In the library only some 2.1% were active in any assay of this set; here they are far more common.
PKA-R1A activ: activates the PKA-R1A holoenzyme complex | P00514+P68181 | PKA-R1A dissociation, Cy5-IP20 fluorescence polarization; scaled: DMSO 0%, 113 µM cGMP 100% | activation, % at 11.4 µM | 340,000 tested, 0.083% active | AID 504707;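 active = percent activation above the mean of all tested compounds plus 3 SD, cut at about 19% in these data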;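 also: higher means more PKAc released from R1A so a rise in polarization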
MsrA inh: inhibits bovine methionine sulfoxide reductase A. purified bovine MsrA, absorbance read-out. inhibition, % at 15.5 µM. 360,000 tested, 0.75% active. AID 651718;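 also: 0% = vehicle wells with enzyme and 100% = reference inhibitor wells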
bovine MsrA act: activates bovine MsrA enzyme; purified bovine MsrA, absorbance read-out; activation, % at 10.6 µM; 360,000 tested, 0.3% active; AID 602163; in the data active = activation above about 7.5%;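 also: 0% = vehicle and 100% = reference activator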
PKA-R2B act: activators of human PKA-R2B complex. PKA-R2B holoenzyme dissociation, Cy5-IP20 fluorescence polarization; R2B truncated from residue 108, S112A mutant; 0% DMSO only, 100% 113 µM cGMP. AID 504700. 340,000 tested, 0.079% active. P22694+P31323. activation, % at 11.4 µM;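 active = activation above a cutoff set at the mean over all compounds plus 3 SD, cut at about 18% in these data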;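 also: higher means more holoenzyme dissociation and a rise in polarization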
Target sequence (P31323 whole entry, looked up, other chains not shown, the tested form may be a part): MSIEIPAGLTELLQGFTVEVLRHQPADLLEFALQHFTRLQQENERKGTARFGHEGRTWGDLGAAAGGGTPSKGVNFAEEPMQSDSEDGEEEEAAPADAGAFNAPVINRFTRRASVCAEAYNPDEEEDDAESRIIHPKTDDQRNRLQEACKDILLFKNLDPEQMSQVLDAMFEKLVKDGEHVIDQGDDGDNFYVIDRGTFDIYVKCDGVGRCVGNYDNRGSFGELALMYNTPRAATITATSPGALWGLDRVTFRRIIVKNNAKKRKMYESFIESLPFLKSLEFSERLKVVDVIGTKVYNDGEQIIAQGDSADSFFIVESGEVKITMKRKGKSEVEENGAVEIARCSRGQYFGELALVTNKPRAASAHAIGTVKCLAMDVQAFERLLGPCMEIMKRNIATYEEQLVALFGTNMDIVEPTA
IMP-1 inh: inhibitors of Pseudomonas aeruginosa IMP-1 metallo-beta-lactamase; purified IMP-1, nitrocefin hydrolysis, epi-absorbance fluorescence; inhibition, % at 5.6 µM; 290,000 tested, 0.45% active; AID 1556;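 active = inhibition above the mean plus 3 SD of all compounds in the same screening run, cut at about 4.5% in these data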;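 also: 0% = IMP-1 with DMSO and 100% = DMSO wells lacking enzyme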
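Test system: recombinant IMP-1 enzyme, purified / Medium: HEPES buffer pH 7.1 with ZnSO4 and Brij 35 / Doses: single dose, 5.6 µM / Times: 25 °C, 15 min preincubation, 25 min reaction / Detection: Epi-absorbance via hydrolysed-nitrocefin quenching of white-plate fluorescence, 480/530 nm, EDTA stop / Evaluation: percent inhibition from optical density relative to buffer-blank wells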
VIM-2 inh: blocks Pseudomonas aeruginosa VIM-2 metallo-beta-lactamase | 290,000 tested, 0.89% active | inhibition, % at 5.6 µM | purified VIM-2, nitrocefin hydrolysis, epi-absorbance fluorescence;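 active = inhibition above the mean of all tested compounds plus 3 SD, cutoff set per screening run, cut at about 7.5% in these data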;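 also: red hydrolysis product quenches plate fluorescence so inhibitors raise well fluorescence; 0% = enzyme with DMSO and 100% = DMSO without enzyme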
MsrA inh confirm: confirmation of bovine MsrA inhibitors. AID 651822. purified bovine MsrA, absorbance read-out. shares compounds with MsrA inh. inhibition, % at 15.5 µM. 2,300 tested, 41% active;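 also: coupled to thioredoxin reductase with NADPH and selenocystamine and DMSO as substrate; 0% = vehicle only and 100% = full effect of reference inhibitor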
Numbers without * were called inactive. Rule as the data show it, unless noted: active = inhibition above about 4.5%; inactive = the rest.

What do the screens show for `COc1ccc(-c2nc3ccccc3c(=O)[nH]2)cc1`?
PKA-R1A activ: -1.6; MsrA inh: 1.5; bovine MsrA act: -0.8; PKA-R2B act: -5.2; IMP-1 inh: -3.0; VIM-2 inh: -0.5

How did Cc1nn2c(=O)cc(CSc3ccccc3NC(=O)c3ccccc3)nc2s1 do in these assays?
PKA-R1A activ: -3.3; MsrA inh: 17.3*; bovine MsrA act: 2.3; PKA-R2B act: -1.0; IMP-1 inh: -4.0; VIM-2 inh: -1.3; MsrA inh confirm: 13.1*

Results for CCC(=O)N1c2ccccc2NC2=C(C(=O)CCC2)C1c1cccnc1 (stereo unspecified) ?
PKA-R1A activ: -5.9; MsrA inh: 4.8*; bovine MsrA act: -4.8; PKA-R2B act: 4.4; IMP-1 inh: -0.9; VIM-2 inh: -2.9; MsrA inh confirm: 3.0

What do the screens show for `COC(=O)c1ccc(NC(=O)CN2C(=O)NC3(CCC(C)CC3)C2=O)cc1` (stereo unspecified)?
PKA-R1A activ: 5.0; MsrA inh: -1.1; bovine MsrA act: -0.1; PKA-R2B act: -1.9

What do the screens show for `O=c1oc2cc(OCc3ccc([N+](=O)[O-])cc3)ccc2c2c1CCCC2`?
PKA-R1A activ: -1.7; MsrA inh: -0.1; bovine MsrA act: 0.0; PKA-R2B act: -4.8; IMP-1 inh: -3.4; VIM-2 inh: -0.9

What do the screens show for `CN(Cc1c(F)cccc1Cl)C(=O)C1=CC=CN2CCS(=O)(=O)N=C12`?
PKA-R1A activ: 10.2; MsrA inh: -0.2; bovine MsrA act: -2.4; PKA-R2B act: -5.8

How did O=C(O)c1cccc(NC(=O)c2ccccc2NC(=O)c2cccc([N+](=O)[O-])c2)c1 do in these assays?
PKA-R1A activ: -2.5; MsrA inh: 0.3; bovine MsrA act: -12.9; PKA-R2B act: -5.4; IMP-1 inh: 0.8; VIM-2 inh: 1.2

How did COc1ccc(CN2C(=O)c3ccccc3C2c2nnnn2-c2ccc3c(c2)OCCO3)cc1 (stereo unspecified) do in these assays?
MsrA inh: 0.5; bovine MsrA act: -11.1

How did COc1cc(Nc2c3c(nc4ccccc24)CCCC3)cc(OC)c1OC do in these assays?
PKA-R1A activ: 3.4; MsrA inh: 1.5; bovine MsrA act: 2.7; PKA-R2B act: -10.7; IMP-1 inh: -2.0; VIM-2 inh: 1.1

How did Cc1c(C)c2cccnc2c2ncccc12 do in these assays?
PKA-R1A activ: -2.0; bovine MsrA act: -8.3; PKA-R2B act: -1.4

What do the screens show for `COc1cc(/C=C/c2ccc3cccc([N+](=O)[O-])c3n2)ccc1OCC(=O)O`?
PKA-R1A activ: 7.4; MsrA inh: 5.8*; bovine MsrA act: -4.6; PKA-R2B act: -2.0; IMP-1 inh: -3.3; VIM-2 inh: -2.8; MsrA inh confirm: 2.3

Results for Cc1cc(=O)[nH]c(N/N=C/C=C/c2ccccc2)n1 ?
PKA-R1A activ: 0.8; MsrA inh: 10.6*; bovine MsrA act: -8.3; PKA-R2B act: -4.5; IMP-1 inh: -4.0; VIM-2 inh: -3.5; MsrA inh confirm: 4.3

How did O=C(C[C@H]1C=C[C@H](NC(=O)c2ccccn2)[C@@H](CO)O1)NCc1cc(F)cc(F)c1 do in these assays?
MsrA inh: 0.5

How did Nc1ccc2nc(-c3ccc(N)c(Cl)c3)[nH]c2c1 do in these assays?
PKA-R1A activ: 6.3; MsrA inh: 5.5*; bovine MsrA act: -0.7; PKA-R2B act: -7.1; IMP-1 inh: -3.6; VIM-2 inh: 1.2; MsrA inh confirm: 5.5*

How did COc1cccc([C@@H](NC(=O)C(F)(F)F)[C@@H]2CCCC=C2c2ccccc2)c1 do in these assays?
MsrA inh: 0.2

Bioassay records from PubChem BioAssay.
